Shown are actives, neighbours in structure and some others; about 4.9% of the full set was active somewhere.
NF-kB neuron act – compounds increasing NF-kB expression in human neuronal cells. NF-kB reporter expression; hits give high values. fold change at 12.5 µM. 1.6% of 190,000 active. AID 1239; in the data active = fold change above about 3.3
STAT3 inh-1 – inhibitors of IL-6 induced STAT3 signaling. U3A cells, IL-6 STAT3-luciferase reporter, luminescence; host cell line lacks STAT1. inhibition, % at 5.5 µM. 0.89% of 190,000 active. AID 862;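 active = inhibition above the mean inhibition across all screened compounds plus 3 SD, cut at about 44% in these data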;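 also: 0% = DMSO only wells and 100% = 100 µM nifuroxazide control wells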
STAT1 blocker – reduces IFN-gamma driven STAT1 reporter signal | 0.35% of 200,000 active | NIH 3T3 STAT1-luciferase reporter, luminescence | inhibition, % at 5.5 µM;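 active = inhibition above a set limit, the mean inhibition across all tested compounds plus 3 SD, cut at about 34% in these data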;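 also: 0% = IFN-gamma with DMSO and 100% = IFN-gamma with 300 µM nifuroxazide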
STAT3 act – STAT3 signaling activation; U3A cells, IL-6 STAT3-luciferase reporter, luminescence; 100% = signal with IL-6 EC80 alone; activation (% of control), % at 5.6 µM; 0.91% of 190,000 active;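 active = activation above the screen-wide mean of compound activation plus 3 SD, cut at about 130% in these data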;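 also: 0% = background luminescence of wells with medium and substrate only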
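Test system: human U3A cells carrying STAT3-luciferase construct; control set: IL-6-only wells as 100% reference; timing: compound pre-incubation 1 h before IL-6, then 6 h stimulation at 37 °C; also added: IL-6 stimulus at 33 ng/mL final; evaluation: % activation versus median of IL-6-stimulated wells; detection: reporter luminescence signal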
APP 5'UTR act – activates APP 5'UTR luciferase reporter. SH-SY5Y APP 5'UTR luciferase reporter, luminescence; zero percent = DMSO vehicle wells. activation, % at 2 µM. 1% of 190,000 active. AID 1276;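 active = activation above a set limit, based on mean plus 3 SD of controls, cut at about 140% in these data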
STAT1 act – increases IFN-gamma driven STAT1 reporter signal; activation (% of control), % at 5.5 µM; NIH 3T3 STAT1-luciferase reporter, luminescence; 100% = IFN-gamma alone, no compound; 2.6% of 200,000 active;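 active = activation above the screen-wide mean activation plus 3 SD, cut at about 130% in these data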;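 also: raw ratio to IFN-gamma control signal so 100% means no change and 0% no light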
STAT3 inh-2 – confirmation of STAT3 signaling inhibitors. shares compounds with STAT3 inh-1. U3A cells, IL-6 STAT3 luciferase reporter, luminescence; cell line lacks STAT1. inhibition, % at 5.7 µM. 45% of 1,200 active;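 active = inhibition above the hit cutoff computed for the primary STAT3 screen, cut at about 44% in these data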;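 also: 0% = IL-6 plus DMSO and 100% = IL-6 plus nifuroxazide control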
NFkB inh 2 – counter-screen for STAT3 inhibitors: NF-kappaB inhibition; AID 1308; inhibition, % at 5.7 µM; 36% of 1,200 active; HEK293T NF-kB luciferase reporter, TNF-alpha induced; shares compounds with STAT3 inh-1;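 active = inhibition above the mean of solvent-only control wells plus 3 SD, cutoff set per campaign, cut at about 13% in these data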;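 also: 0% = TNF-alpha with DMSO and 100% = TNF-alpha with MG high control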
STAT1 inh 2 – counter-screen for STAT3 inhibitors: STAT1 inhibition; shares compounds with STAT3 inh-1; NIH 3T3 STAT1-luciferase reporter, IFN-gamma induced, luminescence; inhibition, % at 5.7 µM; 27% of 1,200 active;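 active = inhibition above the mean plus 3 SD of solvent-only control wells, limit set per screening run, cut at about 16% in these data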;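 also: 0% = DMSO with IFN-gamma and 100% = nifuroxazide control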
Active calls of the source: *; nt = no result shown.

SMILES	NF-kB neuron act	STAT3 inh-1	STAT1 blocker	STAT3 act	APP 5'UTR act	STAT1 act	STAT3 inh-2	NFkB inh 2	STAT1 inh 2
Cc1ccc(-c2nnc3cccc(Cl)n23)cc1	0.89	2	-7	103	44	104	nt	nt	nt
c1c2c(cc3sc(N4CCCCC4)nc13)OCO2	3.8*	62*	11	53	206*	90	34	-1	-56
Cc1ccc(OCC(=O)O)c(-n2nc3ccccc3n2)c1	1.1	0	10	105	-4	91	nt	nt	nt
COc1ccc(CCN2C(=O)C3C4C=CC(C3C2=O)C2C(=O)N(CCc3ccc(OC)c(OC)c3)C(=O)C42)cc1OC (stereo unspecified)	0.86	68*	14	44	-29	89	66*	29*	13
O=C1OC(C(=O)NCc2ccccc2)Cc2ccccc21 (stereo unspecified)	1.4	4	-7	100	8	105	nt	nt	nt
Cc1nnsc1NC(=O)OCc1ccc(Cl)cc1Cl	0.96	27	3	86	10	97	nt	nt	nt
O=[N+]([O-])c1ccc(O)c(C=Nc2ccc3c(c2)OCCO3)c1	0.94	44*	-12	64	-7	111	-21	-16	-41
NC1=NS(=O)(=O)NC1c1ccc(F)cc1 (stereo unspecified)	1.2	3	-4	100	8	102	nt	nt	nt
O=C1C2C3C=CC(C3)C2C(=O)N1c1ccncc1 (stereo unspecified)	1.1	2	1	102	-3	99	nt	nt	nt
Cc1cc(C=C2C(=O)c3ccccc3C2=O)c(C)n1-c1ccccc1	0.32	75*	13	43	43	88	13	6	-19
Cc1ccc(C(=O)C[n+]2cc(-c3ccc(C)cc3)n3c2CCCCC3)cc1	1.1	71*	28	46	4	75	60*	-1	27*
O=C1C2C3c4ccccc4C(c4ccccc43)[C@@H]2c2nc3ccccc3n21 (stereo partly specified)	1.2	48*	-2	61	-1	102	57*	8	-1
CCN1/C(=C/c2sc(-c3ccccc3C)c[n+]2C)Sc2ccccc21	1.3	91*	30	21	-1	71	94*	54*	32*
O=C(COC(=O)c1cc(=O)[nH]c2ccccc12)c1cccs1	1.2	4	-1	101	9	99	nt	nt	nt
Cc1ccccc1NC(=O)c1c2c(nc3ccccc13)CCC2	2	-7	-4	105	-12	104	nt	nt	nt
CCN1CCN(S(=O)(=O)c2cc(OCC(=O)NC3CCCCC3)c(C)cc2Cl)CC1	0.68	77*	21	38	-42	81	57*	19*	8
COc1ccc(CCN2C(=O)C3C4C=CC(C5CC45)C3C2=O)cc1OC (stereo unspecified)	1.1	7	6	97	-8	92	nt	nt	nt
Cc1ccccc1N=C1NC(=O)CC(c2ccccc2)S1 (stereo unspecified)	1.2	6	8	101	-5	93	nt	nt	nt
Clc1ccc(C2=NNC(=NCC3CCCO3)SC2)cc1 (stereo unspecified)	1.9	-16	-28	109	24	126	nt	nt	nt
CN1C(=O)CS/C1=N\NC(=O)COc1cccc2cccnc12	1	-1	0	102	-3	99	nt	nt	nt
c1cnn(-c2cncc(-n3cccn3)n2)c1	1.5	10	-12	95	7	109	nt	nt	nt
COc1cccc(C(=O)/C=C/Nc2cccc(O)c2)c1	12*	102*	20	15	148*	87	96*	14*	23*
Cc1c(C(=O)OCCOc2ccccc2)[nH]c2c1C(=O)CCC2	3.5*	59*	-19	52	87	117	29	-18	-107
CCc1nc(N[C@@H](Cc2c[nH]c3ccccc23)C(=O)O)c2oc3ccccc3c2n1	1	-14	10	118	7	91	nt	nt	nt
COc1ccc2c(c1)C=C([C@@H]1C[C@H]3CN(c4ccccc4)C(=O)[C@]34CCCN14)CO2	1	-4	-4	109	3	101	nt	nt	nt
SMILES	NF-kB neuron act	STAT3 inh-1	STAT1 blocker	STAT3 act	APP 5'UTR act	STAT1 act	STAT3 inh-2	NFkB inh 2	STAT1 inh 2
N/C(=N\OC(=O)COc1ccc(Br)cc1Cl)c1ccccn1	5.6*	57*	-28	51	193*	125	-16	-46	-145
Cc1csc2ncc(C(=O)NCc3ccco3)c(=O)n12	1.2	1	1	102	7	99	nt	nt	nt
NC(=S)N/N=C/c1ccc(-c2ccccc2)o1	1.4	17	-16	89	5	115	nt	nt	nt
COC(=O)c1sccc1NC(=O)c1ccc(OC)cc1	1.3	-19	-1	116	-6	101	nt	nt	nt
Nc1cccc(-c2nc3ccc(N)cc3s2)c1	2.6	-4	-26	106	-13	124	nt	nt	nt
CC(OC(=O)CCc1c[nH]c2ccccc12)C(=O)c1ccccc1 (stereo unspecified)	1.5	13	-15	95	26	112	nt	nt	nt
Cc1ccc(S(=O)(=O)/N=C(\N)Nc2nc(C)c3cc(C)c(C)cc3n2)cc1	0.98	44*	0	66	-4	99	30	-7	-16
CCCc1ccc(-c2cc(C(=O)N/N=C/c3ccc([N+](=O)[O-])o3)c3ccccc3n2)cc1	2.8	48*	24	60	62	78	9	5	-17
CN=c1scc(C)n1/N=C/c1ccc(O)cc1	12*	25	-16	85	93	114	nt	nt	nt
CCOC(=O)c1ccc(NC(=O)CSc2nc3cccnc3n2C)cc1	0.91	54*	8	59	21	92	39	2	12
CCOC(=O)c1c(N)sc(C(=O)Nc2ccc3c(c2)OCO3)c1C	5.5*	85*	24	31	117	76	31	17*	-62
O=C(NC(=S)Nc1cccnc1)c1cccs1	1.5	14	-19	92	-2	116	nt	nt	nt
